Assay results: ChEMBL document CHEMBL4680175, “Sulfonamide-based ring-fused analogues for CAN508 as novel carbonic anhydrase inhibitors endowed with antitumor activity: Design, synthesis, and in vitro biological evaluation” (Eur J Med Chem, 2020)
Calls of active or inactive are those of the source. The calls are words filed in the database; no cut-off is given here.

Experiments:
MDA-MB-231 = test: Antitumor activity against human MDA-MB-231/ATCC cells assessed as cell growth inhibition at 10 uM incubated for 48 hrs by sulforhodamine B assay; format: functional; details: read-out: GI
Summary of the method: (§1)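 NCI Drug Evaluation Branch protocol: primary single-dose screen at 10 μM across a 57-line human cancer panel. Drug exposure is 48 h. Cell growth and viability are read by sulforhodamine B assay. Data are given as a mean graph of percent growth of treated cells and reported as percentage growth inhibition (GI%).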

CCRF-CEM = test: Antitumor activity against human CCRF-CEM cells assessed as cell growth inhibition at 10 uM incubated for 48 hrs by sulforhodamine B assay; format: functional; details: read-out: GI; summary of the method: as §1
OVCAR-8 = test: Antitumor activity against human OVCAR-8 cells assessed as cell growth inhibition at 10 uM incubated for 48 hrs by sulforhodamine B assay; format: functional; details: read-out: GI; summary of the method: as §1
RPMI-8226 = test: Antitumor activity against human RPMI8226 cells assessed as cell growth inhibition at 10 uM incubated for 48 hrs by sulforhodamine B assay; format: functional; details: read-out: GI; summary of the method: as §1
SNB-75 = test: Antitumor activity against human SNB-75 cells assessed as cell growth inhibition at 10 uM incubated for 48 hrs by sulforhodamine B assay; format: functional; details: read-out: GI
Summary of the method: (§2)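 NCI one-dose screen: 57-cell-line panel exposed at 10 μM for 48 h, Drug Evaluation Branch protocol. Growth and viability read by sulforhodamine B; data given as percent growth inhibition from the mean-graph of percent growth of treated cells.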

NCI-H226 = test: Antitumor activity against human NCI-H226 assessed as cell growth inhibition at 10 uM incubated for 48 hrs by sulforhodamine B assay; format: functional; details: read-out: GI; summary of the method: as §1
PC-3 = test: Antitumor activity against human PC-3 cells assessed as cell growth inhibition at 10 uM incubated for 48 hrs by sulforhodamine B assay; format: functional; details: read-out: GI; summary of the method: as §1
SF-268 = test: Antitumor activity against human SF268 cells assessed as cell growth inhibition at 10 uM incubated for 48 hrs by sulforhodamine B assay; format: functional; details: read-out: GI; summary of the method: as §1
HOP-92 = test: Antitumor activity against human HOP92 cells assessed as cell growth inhibition at 10 uM incubated for 48 hrs by sulforhodamine B assay; format: functional; details: read-out: GI; summary of the method: as §1
UO-31 = test: Antitumor activity against human UO-31 cells assessed as cell growth inhibition at 10 uM incubated for 48 hrs by sulforhodamine B assay; format: functional; details: read-out: GI; summary of the method: as §2
NCI-H522 = test: Antitumor activity against human NCI-H522 cells assessed as cell growth inhibition at 10 uM incubated for 48 hrs by sulforhodamine B assay; format: functional; details: read-out: GI; summary of the method: as §1
SK-MEL-2 = test: Antitumor activity against human SK-MEL-2 cells assessed as cell growth inhibition at 10 uM incubated for 48 hrs by sulforhodamine B assay; format: functional; details: read-out: GI; summary of the method: as §1
NCI/ADR-RES = test: Antitumor activity against human NCI/ADR-RES cells assessed as cell growth inhibition at 10 uM incubated for 48 hrs by sulforhodamine B assay; format: functional, cell-based; summary of the method: as §1
OVCAR-3 = test: Antitumor activity against human OVCAR-3 cells assessed as cell growth inhibition at 10 uM incubated for 48 hrs by sulforhodamine B assay; format: functional; details: read-out: GI; summary of the method: as §1
[1] = target: Cyclin-dependent kinase 2/cyclin E1 (Homo sapiens, UniProt P24941); test: Inhibition of CDK2/cyclin E (unknown origin) expressed in baculovirus infected Sf21 insect cells using histone H1 as substrate in presence of [gamma33P]ATP
Malme-3M = test: Antitumor activity against human MALME-3M cells assessed as cell growth inhibition at 10 uM incubated for 48 hrs by sulforhodamine B assay; format: functional; details: read-out: GI; summary of the method: as §1
BT-549 = test: Antitumor activity against human BT-549 cells assessed as cell growth inhibition at 10 uM incubated for 48 hrs by sulforhodamine B assay; format: functional; details: read-out: GI; summary of the method: as §1
KM12 = test: Antitumor activity against human KM12 cells assessed as cell growth inhibition at 10 uM incubated for 48 hrs by sulforhodamine B assay; format: functional; details: read-out: GI; summary of the method: as §1
Carbonic anhydrase 9 = Carbonic anhydrase 9 (Homo sapiens, UniProt Q16790); test: Inhibition of recombinant human carbonic anhydrase 9 preincubated with enzyme for 15 mins by phenol red dye based stopped flow CO2 hydrase assay
RXF 393 = test: Antitumor activity against human RXF 393 cells assessed as cell growth inhibition at 10 uM incubated for 48 hrs by sulforhodamine B assay; format: functional; details: read-out: GI; summary of the method: as §1
IGROV-1 = test: Antitumor activity against human IGROV1 cells assessed as cell growth inhibition at 10 uM incubated for 48 hrs by sulforhodamine B assay; format: functional; details: read-out: GI; summary of the method: as §1
K562 = test: Antitumor activity against human K562 cells assessed as cell growth inhibition at 10 uM incubated for 48 hrs by sulforhodamine B assay; format: functional; details: read-out: GI; summary of the method: as §1
MCF7 = test: Antitumor activity against human MCF7 cells assessed as cell growth inhibition at 10 uM incubated for 48 hrs by sulforhodamine B assay; format: functional; details: read-out: GI; summary of the method: as §1
Carbonic anhydrase 2 = Carbonic anhydrase 2 (Homo sapiens, UniProt P00918); test: Inhibition of recombinant human carbonic anhydrase 2 preincubated with enzyme for 15 mins by phenol red dye based stopped flow CO2 hydrase assay
U-251 = test: Antitumor activity against human U251 cells assessed as cell growth inhibition at 10 uM incubated for 48 hrs by sulforhodamine B assay; format: functional; details: read-out: GI; summary of the method: as §2
CAKI-1 = test: Antitumor activity against human CAKI-1 cells assessed as cell growth inhibition at 10 uM incubated for 48 hrs by sulforhodamine B assay; format: functional; details: read-out: GI; summary of the method: as §1
T47D = test: Antitumor activity against human T-47D cells assessed as cell growth inhibition at 10 uM incubated for 48 hrs by sulforhodamine B assay; format: functional; details: read-out: GI; summary of the method: as §2
NCI-H460 = test: Antitumor activity against human NCI-H460 cells assessed as cell growth inhibition at 10 uM incubated for 48 hrs by sulforhodamine B assay; format: functional; details: read-out: GI; summary of the method: as §1
LOX IMVI = test: Antitumor activity against human LOX IMVI cells assessed as cell growth inhibition at 10 uM incubated for 48 hrs by sulforhodamine B assay; format: functional; details: read-out: GI; summary of the method: as §1
HCT-116 = test: Antitumor activity against human HCT116 cells assessed as cell growth inhibition at 10 uM incubated for 48 hrs by sulforhodamine B assay; format: functional; details: read-out: GI; summary of the method: as §1
Hs-578T = test: Antitumor activity against human HS 578T cells assessed as cell growth inhibition at 10 uM incubated for 48 hrs by sulforhodamine B assay; format: functional; details: read-out: GI; summary of the method: as §1
MOLT-4 = test: Antitumor activity against human MOLT4 cells assessed as cell growth inhibition at 10 uM incubated for 48 hrs by sulforhodamine B assay; format: functional; details: read-out: GI; summary of the method: as §1
Carbonic anhydrase 12 = Carbonic anhydrase 12 (Homo sapiens, UniProt O43570); test: Inhibition of recombinant human carbonic anhydrase 12 preincubated with enzyme for 15 mins by phenol red dye based stopped flow CO2 hydrase assay
Chain of Carbonic anhydrase 12 (O43570 whole entry): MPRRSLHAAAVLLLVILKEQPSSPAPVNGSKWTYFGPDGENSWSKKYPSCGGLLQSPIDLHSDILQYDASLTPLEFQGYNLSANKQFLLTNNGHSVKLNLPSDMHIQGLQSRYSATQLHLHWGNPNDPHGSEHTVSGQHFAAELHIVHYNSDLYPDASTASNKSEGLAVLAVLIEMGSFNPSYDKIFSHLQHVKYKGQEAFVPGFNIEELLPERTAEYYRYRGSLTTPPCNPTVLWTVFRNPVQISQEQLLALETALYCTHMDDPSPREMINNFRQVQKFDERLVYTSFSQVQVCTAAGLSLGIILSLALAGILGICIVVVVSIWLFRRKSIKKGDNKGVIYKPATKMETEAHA

NCI-H322M = test: Antitumor activity against human NCI-H322M cells assessed as cell growth inhibition at 10 uM incubated for 48 hrs by sulforhodamine B assay; format: functional; details: read-out: GI; summary of the method: as §1
SK-MEL-5 = test: Antitumor activity against human SK-MEL-5 cells assessed as cell growth inhibition at 10 uM incubated for 48 hrs by sulforhodamine B assay; format: functional; details: read-out: GI; summary of the method: as §1
SN12C = test: Antitumor activity against human SN12C cells assessed as cell growth inhibition at 10 uM incubated for 48 hrs by sulforhodamine B assay; format: functional; details: read-out: GI; summary of the method: as §1
SF-539 = test: Antitumor activity against human SF539 cells assessed as cell growth inhibition at 10 uM incubated for 48 hrs by sulforhodamine B assay; format: functional; details: read-out: GI; summary of the method: as §1
MDA-MB-468 = test: Antitumor activity against human MDA-MB-468 cells assessed as cell growth inhibition at 10 uM incubated for 48 hrs by sulforhodamine B assay; format: functional; details: read-out: GI; summary of the method: as §1
DU-145 = test: Antitumor activity against human DU-145 cells assessed as cell growth inhibition at 10 uM incubated for 48 hrs by sulforhodamine B assay; format: functional; details: read-out: GI; summary of the method: as §1

SMILES | inhibition of growth at 10 µM (MDA-MB-231) | inhibition of growth at 10 µM (CCRF-CEM) | inhibition of growth at 10 µM (OVCAR-8) | inhibition of growth at 10 µM (RPMI-8226) | inhibition of growth at 10 µM (SNB-75) | inhibition of growth at 10 µM (NCI-H226) | inhibition of growth at 10 µM (PC-3) | inhibition of growth at 10 µM (SF-268) | inhibition of growth at 10 µM (HOP-92) | inhibition of growth at 10 µM (UO-31) | inhibition of growth at 10 µM (NCI-H522) | inhibition of growth at 10 µM (SK-MEL-2) | Activity (NCI/ADR-RES) | inhibition of growth at 10 µM (OVCAR-3) | IC50 [1] | inhibition of growth at 10 µM (Malme-3M) | inhibition of growth at 10 µM (BT-549) | inhibition of growth at 10 µM (KM12) | Ki (Carbonic anhydrase 9) | inhibition of growth at 10 µM (RXF 393) | other results
Cc1ccc(-c2nc3c(/N=N/c4ccc(S(N)(=O)=O)cc4)c(N)nn3c(N)c2C#N)cc1 | 60% | 88% | 56% | 116% | 51% | 35% | 68% | 65% | 80% | 31% | 71% | 73% | inactive | 76% | 11600 nM | 51% | 44% | 71% | 44.3 nM | 72% | inhibition of growth at 10 µM (IGROV-1): 63%; inhibition of growth at 10 µM (K562): 80%; inhibition of growth at 10 µM (MCF7): 72%; Ki (Carbonic anhydrase 2): 638 nM; inhibition of growth at 10 µM (U-251): 68%; inhibition of growth at 10 µM (CAKI-1): 59%; inhibition of growth at 10 µM (T47D): 66%; inhibition of growth at 10 µM (NCI-H460): 72%; inhibition of growth at 10 µM (LOX IMVI): 78%; inhibition of growth at 10 µM (HCT-116): 86%; inhibition of growth at 10 µM (Hs-578T): 61%; inhibition of growth at 10 µM (MOLT-4): 96%; Ki (Carbonic anhydrase 12): 48.8 nM; inhibition of growth at 10 µM (NCI-H322M): 34%; inhibition of growth at 10 µM (SK-MEL-5): 152%; inhibition of growth at 10 µM (SN12C): 67%; inhibition of growth at 10 µM (SF-539): 69%; inhibition of growth at 10 µM (MDA-MB-468): 94%; inhibition of growth at 10 µM (DU-145): 65%
Nc1nn2cc(-c3ccccc3)[nH]c2c1/N=N/c1ccc(S(N)(=O)=O)cc1 | 80% | 80% | 63% | 94% | 99% | 47% | 68% | 63% | 74% | 81% | 69% | 68% | inactive | 53% | > 25000 nM | 74% | 41% | 67% | 38.1 nM | 93% | inhibition of growth at 10 µM (IGROV-1): 85%; inhibition of growth at 10 µM (K562): 67%; inhibition of growth at 10 µM (MCF7): 54%; Ki (Carbonic anhydrase 2): 75.4 nM; inhibition of growth at 10 µM (U-251): 61%; inhibition of growth at 10 µM (CAKI-1): 96%; inhibition of growth at 10 µM (T47D): 57%; inhibition of growth at 10 µM (NCI-H460): 80%; inhibition of growth at 10 µM (LOX IMVI): 83%; inhibition of growth at 10 µM (HCT-116): 77%; inhibition of growth at 10 µM (Hs-578T): 95%; inhibition of growth at 10 µM (MOLT-4): 86%; Ki (Carbonic anhydrase 12): 30.6 nM; inhibition of growth at 10 µM (NCI-H322M): 63%; inhibition of growth at 10 µM (SK-MEL-5): 73%; inhibition of growth at 10 µM (SN12C): 80%; inhibition of growth at 10 µM (SF-539): 80%; inhibition of growth at 10 µM (MDA-MB-468): 67%; inhibition of growth at 10 µM (DU-145): 57%
